Measurements: ChEMBL document CHEMBL1649405, “Structure-activity relationships study of 6-chloro-4-(2-chlorophenyl)-3-(2-hydroxyethyl) quinolin-2(1H)-one derivatives as novel non-nucleoside anti-hepatitis B virus agents” (Eur J Med Chem, 2011)

Legend:
Hepatitis B virus [1] = assay: Antiviral activity against Hepatitis B virus infected in human HepG2(2.2.15) cells assessed as inhibition of viral surface antigen secretion after 6 days by ELISA; format: functional, organism-based; settings: HepG2 2.2.15, 144 h
Outline: (§1)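 HepG 2.2.15 cells in DMEM with 10% FBS, 37 °C, 5% CO2. Treated for 6 days with refeeding every other day. Culture medium centrifuged at 6000 g to clear debris. HBeAg or HBsAg measured by quantitative ELISA on a microplate reader. IC50 = concentration giving 50% inhibition of secretion. Mean of two independent experiments.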

Hepatitis B virus [2] = assay: Antiviral activity against Hepatitis B virus infected in human HepG2(2.2.15) cells assessed as inhibition of viral e antigen secretion after 6 days by ELISA; format: functional, organism-based; settings: HepG2 2.2.15, 144 h; outline: as §1
[3] = Cytotoxicity against human HepG2(2.2.15) cells; format: cell-based
Outline: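 HepG 2.2.15 cells in DMEM with 10% FBS, 37 °C, 5% CO2. CC50 = concentration killing 50% of cells. Mean of two independent experiments.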

[4] = Selectivity index, ratio of CC50 for human HepG2(2.2.15) cells to IC50 for Hepatitis B virus infected in human HepG2(2.2.15) cells assessed as inhibition of viral surface antigen secretion; format: functional
Outline: (§2)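 Ratio of CC50 in HepG 2.2.15 cells to the IC50 for HBeAg or HBsAg secretion. Both values come from ELISA and cytotoxicity runs on the same cell line. Each input is the mean of two independent experiments.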

[5] = Selectivity index, ratio of CC50 for human HepG2(2.2.15) cells to IC50 for Hepatitis B virus infected in human HepG2(2.2.15) cells assessed as inhibition of viral e antigen secretion; format: functional; outline: as §2
Hepatitis B virus [6] = assay: Antiviral activity against Hepatitis B virus infected in human HepG2(2.2.15) cells assessed as inhibition of viral DNA replication after 6 days by PCR analysis; format: functional, organism-based; settings: Hepatitis B virus, HepG2 2.2.15, 144 h; read-out: IC50
Outline: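 HepG 2.2.15 cells in DMEM with 10% FBS, 5 mM L-glutamine, penicillin/streptomycin, 37 °C, 5% CO2; seeded 5 × 10^5 per well, medium changed every 2 days. Compound added after 6 days, refed every other day for 6 more days. HBV DNA by real-time PCR against a cloned HBV plasmid standard series. IC50 = 50% inhibition. Mean of two independent experiments.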

| Compound | IC50 (Hepatitis B virus [1]) [µM] | IC50 (Hepatitis B virus [2]) [µM] | IC50 (Hepatitis B virus [6]) [µM] | CC50 [3] [µM] | Selectivity Index [4] | Selectivity Index [5] |
| --- | --- | --- | --- | --- | --- | --- |
| O=C(OCCc1c(-c2ccccc2Cl)c2cc(Cl)ccc2[nH]c1=O)c1cccs1 | > 1700 | > 1700 |  | > 1700 |  |  |
| Clc1ccc2nc3c(c(-c4ccccc4Cl)c2c1)CCS3 | > 2400 | > 2400 |  | > 2400 |  |  |
| CCCCC(=O)OCCc1c(-c2ccccc2Cl)c2cc(Cl)ccc2[nH]c1=O | 82 | > 200 |  | 200 | 2.4 | <1 |
| O=c1[nH]c2ccc(Cl)cc2c(-c2ccccc2Cl)c1CCO | 86 | 360 |  | 380 | 4.4 | 1 |
| O=c1c(CCO)c(-c2ccccc2Cl)c2cc(Cl)ccc2n1Cc1c(F)cccc1F | 87 | > 2300 |  | > 2300 | >2.6 |  |
| O=C(/C=C/c1ccc2c(c1)OCO2)OCCc1c(-c2ccccc2Cl)c2cc(Cl)ccc2[nH]c1=O | 150 | 220 | 160 |  | >8.1 | >5.4 |
| CCOCC(=O)OCCc1c(-c2ccccc2Cl)c2cc(Cl)ccc2[nH]c1=O | 95 | > 130 |  | 130 | 1.4 | <1 |
| CC12CCC(C(=O)OCCc3c(-c4ccccc4Cl)c4cc(Cl)ccc4[nH]c3=O)(OC1=O)C2(C)C (centres undefined) | 1500 | > 1800 |  | > 1800 | >1.2 |  |
| Clc1ccc2nc3c(c(-c4ccccc4Cl)c2c1)CCO3 | > 280 | > 280 |  | > 280 |  |  |
| O=C(OCCc1c(-c2ccccc2Cl)c2cc(Cl)ccc2[nH]c1=O)c1ccc([N+](=O)[O-])cc1 | 1200 | 1600 |  | 1600 | 1.4 | 1 |
| CC(=O)OCCc1c(-c2ccccc2Cl)c2cc(Cl)ccc2[nH]c1=O | 74 | > 27 |  | 27 | <1 | <1 |
| O=C(CCC1CCCCC1)OCCc1c(-c2ccccc2Cl)c2cc(Cl)ccc2[nH]c1=O | 85 | 110 |  | 160 | 1.9 | 1.5 |
| N#CCC(=O)OCCc1c(-c2ccccc2Cl)c2cc(Cl)ccc2[nH]c1=O | 75 | > 100 |  | 100 | 1.3 | <1 |
| O=CCc1c(-c2ccccc2Cl)c2cc(Cl)ccc2[nH]c1=O | 76 | > 120 |  | 120 | 1.6 | <1 |
| O=C(CN1C(=O)c2ccccc2C1=O)OCCc1c(-c2ccccc2Cl)c2cc(Cl)ccc2[nH]c1=O | 170 | > 960 |  | 960 | 5.7 | <1 |
| CC(=O)NCC(=O)OCCc1c(-c2ccccc2Cl)c2cc(Cl)ccc2[nH]c1=O | 74 | > 110 |  | 110 | 1.4 | <1 |
| O=C(O)Cc1c(-c2ccccc2Cl)c2cc(Cl)ccc2[nH]c1=O | 350 | > 950 |  | 950 | 2.8 | <1 |
| Nc1ccn([C@@H]2CS[C@H](CO)O2)c(=O)n1 [LAMIVUDINE] | 27000 | 30000 |  |  | 1.1 | 1 |
| O=C(O)CCC(=O)OCCc1c(-c2ccccc2Cl)c2cc(Cl)ccc2[nH]c1=O | 150 | > 110 |  | 110 | <1 | <1 |
| O=c1cc(-c2ccccc2Cl)c2cc(Cl)ccc2[nH]1 | 460 | > 1000 |  |  |  |  |

Now those with a lower IC50 (Hepatitis B virus [1]), led by results:

| IC50 (Hepatitis B virus [1]) [µM] | IC50 (Hepatitis B virus [2]) [µM] | IC50 (Hepatitis B virus [6]) [µM] | Compound | CC50 [3] [µM] | Selectivity Index [4] | Selectivity Index [5] |
| --- | --- | --- | --- | --- | --- | --- |
| 59 | 62 |  | CCC(=O)OCCc1c(-c2ccccc2Cl)c2cc(Cl)ccc2[nH]c1=O | 95 | 1.6 | 1.5 |
| 58 | 22 | 410 | O=C(/C=C/c1cccc(C(F)(F)F)c1)OCCc1c(-c2ccccc2Cl)c2cc(Cl)ccc2[nH]c1=O | > 1400 | >24 | >63 |
| 58 | 62 |  | C/C=C(\C)C(=O)OCCc1c(-c2ccccc2Cl)c2cc(Cl)ccc2[nH]c1=O | 350 | 6.1 | 5.6 |
| 57 | 71 |  | CC(=O)OCC(=O)OCCc1c(-c2ccccc2Cl)c2cc(Cl)ccc2[nH]c1=O | 100 | 1.8 | 1.4 |
| 56 | > 81 |  | O=C(COc1ccccc1)OCCc1c(-c2ccccc2Cl)c2cc(Cl)ccc2[nH]c1=O | 81 | 1.5 | <1 |
| 55 | 55 |  | O=C(OCCc1c(-c2ccccc2Cl)c2cc(Cl)ccc2[nH]c1=O)c1cccnc1 | 170 | 3 | 3 |
| 51 | 58 |  | O=C(OCCc1c(-c2ccccc2Cl)c2cc(Cl)ccc2[nH]c1=O)c1ccco1 | 98 | 1.9 | 1.6 |
| 51 | > 82 |  | CC(=O)N1CCC(C(=O)OCCc2c(-c3ccccc3Cl)c3cc(Cl)ccc3[nH]c2=O)CC1 | 82 | 1.6 | <1 |
| 46 | 46 |  | O=C(OCCc1c(-c2ccccc2Cl)c2cc(Cl)ccc2[nH]c1=O)C1CCCC1 | 46 | 1 | 1 |
| 40 | > 78 |  | CCCCCCCC(=O)OCCc1c(-c2ccccc2Cl)c2cc(Cl)ccc2[nH]c1=O | 78 | 1.9 | <1 |
| 37 | > 62 |  | CC(C)C(=O)OCCc1c(-c2ccccc2Cl)c2cc(Cl)ccc2[nH]c1=O | 62 | 1.7 | <1 |
| 35 | > 52 |  | CCCC(=O)OCCc1c(-c2ccccc2Cl)c2cc(Cl)ccc2[nH]c1=O | 52 | 1.5 | <1 |
| 34 | 2200 |  | O=C(/C=C/c1cccnc1)OCCc1c(-c2ccccc2Cl)c2cc(Cl)ccc2[nH]c1=O | 39 | 1.1 | <1 |
| 33 | 35 |  | O=C(CCOc1ccccc1)OCCc1c(-c2ccccc2Cl)c2cc(Cl)ccc2[nH]c1=O | 46 | 1.4 | 1.3 |
| 32 | > 74 |  | COCC(=O)OCCc1c(-c2ccccc2Cl)c2cc(Cl)ccc2[nH]c1=O | 74 | 1.4 | <1 |
| 32 | > 43 |  | O=C(OCCc1c(-c2ccccc2Cl)c2cc(Cl)ccc2[nH]c1=O)c1ccccc1 | 43 | 1.42 | <1 |
| 30 | 56 |  | O=C(/C=C/c1ccccc1)OCCc1c(-c2ccccc2Cl)c2cc(Cl)ccc2[nH]c1=O | 230 | 7.6 | 4 |
| 27 | 34 |  | O=C(OCCc1c(-c2ccccc2Cl)c2cc(Cl)ccc2[nH]c1=O)C1CCCCC1 | 38 | 1.4 | 1.1 |
| 25 | 22 |  | C/C=C/C(=O)OCCc1c(-c2ccccc2Cl)c2cc(Cl)ccc2[nH]c1=O | 30 | 1.2 | 1.3 |
| 23 | 26 |  | C/C=C/C=C/C(=O)OCCc1c(-c2ccccc2Cl)c2cc(Cl)ccc2[nH]c1=O | 440 | 19 | 17 |
| 22 | 34 |  | Cn1c(=O)c(CCO)c(-c2ccccc2Cl)c2cc(Cl)ccc21 | 34 | 1.6 | 1 |
| 12 | 12 |  | O=c1c(CCO)c(-c2ccccc2Cl)c2cc(Cl)ccc2n1Cc1ccccc1 | 26 | 2.2 | 2.2 |
| 10 | 12 |  | C=CCn1c(=O)c(CCO)c(-c2ccccc2Cl)c2cc(Cl)ccc21 | 23 | 2.3 | 1.9 |
